ChEMBL document CHEMBL3399948, “Discovery of 7-azaindole derivatives as potent Orai inhibitors showing efficacy in a preclinical model of asthma” (Bioorg Med Chem Lett, 2015)

Key:
[1] = Solubility of the compound in water; type: physicochemical
[2] = Inhibition of Orai channel in phytohemagglutinin-stimulated human Jurkat E6-1 cells assessed as NFAT-induced transcription measured as IL-2 level after 20 hrs by ELISA; type: cell-based
[3] = Inhibition of Orai-mediated calcium entry in human Jurkat E6-1 cells after 1 hr by FLIPR assay; type: cell-based
[4] = Drug metabolism in rat liver microsomes at 5 uM after 30 mins in presence of NADPH; type: ADME; conditions: read-out: Drug metabolism
In short: (§1)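 Rat or human hepatic microsomes (1 mg/mL protein) incubated with 5 µM compound plus NADPH for 30 min at 37 °C; result given as percent metabolized.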

[5] = system: CHO; experiment: Cytotoxicity against CHO cells; type: cell-based; conditions: Cricetulus griseus
[6] = Passive permeability of the compound at 20 uM by PAMPA; type: ADME; conditions: read-out: permeability
[7] = Drug metabolism in human liver microsomes at 5 uM after 30 mins in presence of NADPH; type: ADME; conditions: read-out: Drug metabolism; in short: as §1
[8] = Plasma protein binding in Wistar rat; type: ADME, cell-free; conditions: read-out: PPB
[9] = system: LAD2; experiment: Inhibition of degranulation in human LAD2 cells assessed as inhibition of IgE-induced beta-hexosaminidase release preincubated for 30 mins by p-nitrophenyl-N-acetyl-D-glucosamide-based spectrophotometric assay; type: functional, cell-based
In short: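 Human LAD2 mast cells sensitized overnight with 100 ng/mL biotin-IgE in SCF-containing medium. Supernatant β-hexosaminidase measured with p-nitrophenyl-N-acetyl-glucosamide (pH 4.5, 90 min, 37 °C), stopped with glycine pH 10, absorbance read at 405 nm.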

[10] = system: Blood; experiment: Inhibition of IL2 secretion in rat whole blood after 24 hrs by Rat IL-2 DuoSet assay; type: functional, tissue-based
In short: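 Rat whole blood diluted 1:4 in RPMI and stimulated with concanavalin A (62.5 µg/mL) in the presence of increasing compound concentrations for 24 h. Supernatant IL-2 quantified by rat IL-2 ELISA against a standard curve; IC50 derived.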

[11] = biological target: Calcium release-activated calcium channel protein 1 (Homo sapiens, UniProt Q96D31); experiment: Inhibition of human Orai1/STIM1 expressed in HEK293 cells assessed as inhibition of channel-mediated calcium current by electrophysiology assay in presence of 10 mM EGTA; type: cell-based
Chain of Calcium release-activated calcium channel protein 1 (Q96D31 whole entry): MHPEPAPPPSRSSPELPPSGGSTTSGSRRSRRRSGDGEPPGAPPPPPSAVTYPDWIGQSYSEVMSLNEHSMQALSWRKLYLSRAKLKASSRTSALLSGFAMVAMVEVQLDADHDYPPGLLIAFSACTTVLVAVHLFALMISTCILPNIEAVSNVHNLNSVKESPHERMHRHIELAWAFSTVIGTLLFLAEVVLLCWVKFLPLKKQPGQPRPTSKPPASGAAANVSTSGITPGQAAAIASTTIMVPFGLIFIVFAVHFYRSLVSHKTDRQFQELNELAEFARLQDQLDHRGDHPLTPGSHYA
In short: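 Automated whole-cell patch clamp on HEK293 cells stably expressing human STIM1/Orai1. I_CRAC activated by passive store depletion with 10 mM EGTA in the internal solution. Holding potential 0 mV; 100 ms voltage ramps applied every 3 s. IC50 from normalized inhibition, at least 3 cells per concentration; values are mean ± SD of two or more determinations.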

[12] = Lipophilicity, log D of the compound at pH 7.4; type: physicochemical; conditions: buffer
[13] = system: Rattus norvegicus; experiment: Antiinflammatory activity against ovalbumin-induced model of allergic inflammation in brown Norway rat assessed as inhibition of eosinophil infiltration in bronchoalveolar lavage fluid compound administered orally bid 1 hr before and 6.5 hrs post ovalbumin challenge measured 24 hrs post challenge relative to vehicle-treated control; type: functional, organism-based; conditions: Lung
In short: (§2)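 Brown Norway rats (200-250 g) sensitized i.p. with OVA/Alum on days 0, 14 and 21, then challenged with OVA aerosol on day 28. Oral dosing at 3, 10 or 30 mg/kg bid, 1 h before and 6.5 h after challenge. Vehicle: TPGS 11.7%, PEG-400 40%, propylene glycol 15%, water 33.3%. Eight rats per group. BALF eosinophils counted 24 h post-challenge; inhibition expressed versus vehicle. Dexamethasone served as positive control. Plasma levels measured by UPLC-MS.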

[14] = system: Rattus norvegicus; experiment: Antiinflammatory activity against po dosed ovalbumin-induced model of allergic inflammation in brown Norway rat assessed as inhibition of eosinophil infiltration in bronchoalveolar lavage fluid at plasma level >3-fold above IC50 for rat IL-2 inhibition compound administered bid 1 hr before and 6.5 hrs post ovalbumin challenge measured 24 hrs post challenge relative to vehicle-treated control; type: functional; in short: as §2
[15] = Terminal half life in Wistar rat at 1 mg/kg, iv; type: ADME, organism-based; set-up: dose 1 mg/kg, route intravenous; conditions: in vivo, read-out: beta t1/2 (converted)
[16] = Clearance in Wistar rat at 1 mg/kg, iv; type: ADME, organism-based; set-up: dose 1 mg/kg, route intravenous; conditions: in vivo
[17] = Cmax in Wistar rat at 10 mg/kg, po; type: ADME, organism-based; set-up: dose 10 mg/kg, route oral; conditions: in vivo
[18] = system: Rattus norvegicus; experiment: Antiinflammatory activity against ovalbumin-induced model of allergic inflammation in brown Norway rat assessed as inhibition of eosinophil infiltration in bronchoalveolar lavage fluid at 30 mg/kg, po bid 1 hr before and 6.5 hrs post ovalbumin challenge measured 24 hrs post challenge relative to vehicle-treated control; type: functional; conditions: Lung; in short: as §2
[19] = system: Rattus norvegicus; experiment: Antiinflammatory activity against ovalbumin-induced model of allergic inflammation in brown Norway rat assessed as inhibition of eosinophil infiltration in bronchoalveolar lavage fluid at 3 mg/kg, po bid 1 hr before and 6.5 hrs post ovalbumin challenge measured 24 hrs post challenge relative to vehicle-treated control; type: functional; conditions: Lung; in short: as §2
[20] = Volume of distribution at steady state in Wistar rat at 1 mg/kg, iv; type: ADME, organism-based; set-up: dose 1 mg/kg, route intravenous; conditions: in vivo, read-out: Vdss
[21] = system: Rattus norvegicus; experiment: Antiinflammatory activity against ovalbumin-induced model of allergic inflammation in brown Norway rat assessed as inhibition of eosinophil infiltration in bronchoalveolar lavage fluid at 10 mg/kg, po bid 1 hr before and 6.5 hrs post ovalbumin challenge measured 24 hrs post challenge relative to vehicle-treated control; type: functional; conditions: Lung; in short: as §2
[22] = AUC (0 to 24 hrs) in Wistar rat at 1 mg/kg, iv; type: ADME, organism-based; set-up: time < 24 hr, dose 1 mg/kg, route intravenous; conditions: plasma
[23] = AUC (0 to 24 hrs) in Wistar rat at 10 mg/kg, po; type: ADME, organism-based; set-up: time < 24 hr, dose 10 mg/kg, route oral; conditions: plasma
[24] = Oral bioavailability in Wistar rat at 10 mg/kg; type: ADME, organism-based; conditions: in vivo
[25] = system: Rattus norvegicus; experiment: Antiinflammatory activity against ovalbumin-induced model of allergic inflammation in brown Norway rat assessed as inhibition of eosinophil infiltration in bronchoalveolar lavage fluid at 1 mg/kg, po bid 1 hr before and 6.5 hrs post ovalbumin challenge measured 24 hrs post challenge relative to vehicle-treated control; type: functional; conditions: Lung

SMILES: Fc1cccc(Cl)c1-c1cc2cc(-c3cc4c(cc3Cl)OC(F)(F)O4)cnc2[nH]1
- solubility [1]: < 1 µg/mL
- IC50 [2]: 56 nM
- IC50 [3]: 120 nM

SMILES: Cn1nc(C(F)(F)F)cc1-c1cnc2[nH]c(-c3c(F)cccc3Cl)cc2c1
- solubility [1]: < 5 µg/mL
- metabolised at 0.5 h, 5 µM [4]: < 5%
- IC50 [5]: > 100000 nM
- Papp at 20 µM [6]: < 0.05 ×10⁻⁶ cm/s
- metabolised at 0.5 h, 5 µM [7]: < 5%
- fraction unbound [8]: < 0.001
- IC50 [9]: 372 nM
- IC50 [10]: 500 nM
- IC50 [2]: 23 nM
- IC50 [3]: 66 nM
- IC50 [11]: < 100 nM

SMILES: COc1ccc(OC)c(-c2ccc(NC(=O)c3ccncc3F)cc2)c1
- IC50 [2]: 10 nM
- IC50 [3]: 82 nM
- logD [12]: 3.5

SMILES: Cc1cc(C(F)(F)F)ncc1-c1cnc2[nH]c(-c3c(F)cccc3Cl)cc2c1
- IC50 [2]: 120 nM
- IC50 [3]: 129 nM

SMILES: COc1cc(OC)c(-c2cnc3[nH]c(-c4c(F)cccc4Cl)cc3c2)cn1
- inhibition [13]: Dose-dependent effect
- inhibition (INH) [14]: 70%
- half-life [15]: 8 h
- solubility [1]: < 5 µg/mL
- metabolised at 0.5 h, 5 µM [4]: 10%
- clearance [16]: 8 mL/min/kg
- Cmax [17]: 807 ng/mL
- IC50 [5]: > 100000 nM
- Papp at 20 µM [6]: 0.66 ×10⁻⁶ cm/s
- metabolised at 0.5 h, 5 µM [7]: < 5%
- inhibition in vivo at 30 mg/kg [18]: 75%
- inhibition in vivo at 3 mg/kg [19]: 9%
- Vd [20]: 5 L/kg
- IC50 [9]: 630 nM
- IC50 [10]: 740 nM
- inhibition in vivo at 10 mg/kg [21]: 68%
- IC50 [2]: 68 nM
- AUC(0-t) at 24 h [22]: 1820 ng·h/mL
- AUC(0-t) at 24 h [23]: 11200 ng·h/mL
- bioavailability [24]: 62%
- IC50 [3]: 150 nM
- IC50 [11]: 440 nM

SMILES: Cc1cc(OC(F)F)ncc1-c1cnc2[nH]c(-c3c(F)cccc3Cl)cc2c1
- IC50 [2]: 150 nM
- IC50 [3]: 64 nM

SMILES: Cn1nc(C(F)(F)F)cc1-c1cnc2[nH]c(-c3ccccc3Cl)cc2c1
- IC50 [2]: 260 nM
- IC50 [3]: 160 nM

SMILES: Cc1nnsc1C(=O)Nc1ccc(-n2nc(C(F)(F)F)cc2C(F)(F)F)cc1
- IC50 [2]: 10 nM
- IC50 [3]: 75 nM
- logD [12]: 4.4

SMILES: Cc1cc(S(=O)(=O)N(C)C)ccc1-c1cnc2[nH]c(-c3c(F)cccc3Cl)cc2c1
- IC50 [2]: 119 nM
- IC50 [3]: 550 nM

SMILES: CNS(=O)(=O)c1ccc(-c2cnc3[nH]c(-c4c(F)cccc4Cl)cc3c2)c(C)c1
- IC50 [2]: 180 nM
- IC50 [3]: 155 nM

SMILES: Cn1nc(C(F)(F)F)cc1-c1cnc2[nH]c(Cc3ccccc3)cc2c1
- IC50 [2]: 3000 nM
- IC50 [3]: 1400 nM

SMILES: Cn1nc(C(F)(F)F)cc1-c1cnc2[nH]c(C3CCOCC3)cc2c1
- IC50 [3]: > 10000 nM

SMILES: Cc1cc(=O)[nH]cc1-c1cnc2[nH]c(-c3c(F)cccc3Cl)cc2c1
- IC50 [3]: > 10000 nM

SMILES: Cc1cc(S(=O)(=O)N2CCOCC2)ccc1-c1cnc2[nH]c(-c3c(F)cccc3Cl)cc2c1
- IC50 [3]: 10000 nM

SMILES: Cc1cc(=O)n(C)cc1-c1cnc2[nH]c(-c3c(F)cccc3Cl)cc2c1
- IC50 [3]: > 10000 nM

SMILES: COc1ncc(-c2cnc3[nH]c(-c4c(F)cccc4Cl)cc3c2)c(C)n1
- IC50 [3]: 10000 nM

SMILES: Cc1nc2cc(-c3cnc4[nH]c(-c5c(F)cccc5Cl)cc4c3)c(Cl)cc2o1
- solubility [1]: < 1 µg/mL
- IC50 [2]: 117 nM
- IC50 [3]: 88 nM

SMILES: COc1cc(C)c(-c2cnc3[nH]c(-c4c(F)cccc4Cl)cc3c2)cn1
- half-life [15]: 2.1 h
- solubility [1]: < 5 µg/mL
- metabolised at 0.5 h, 5 µM [4]: 10%
- clearance [16]: 24 mL/min/kg
- Cmax [17]: 153 ng/mL
- IC50 [5]: > 100000 nM
- Papp at 20 µM [6]: 0.1 ×10⁻⁶ cm/s
- metabolised at 0.5 h, 5 µM [7]: 15%
- Vd [20]: 4.2 L/kg
- IC50 [9]: 443 nM
- IC50 [10]: 1300 nM
- IC50 [2]: 40 nM
- AUC(0-t) at 24 h [22]: 596 ng·h/mL
- AUC(0-t) at 24 h [23]: 2180 ng·h/mL
- bioavailability [24]: 37%
- IC50 [3]: 71 nM
- IC50 [11]: 104 nM

SMILES: Cc1cc(S(C)(=O)=O)ccc1-c1cnc2[nH]c(-c3c(F)cccc3Cl)cc2c1
- IC50 [2]: 290 nM
- IC50 [3]: 280 nM

SMILES: Cn1nc(C(F)(F)F)cc1-c1cnc2[nH]c(C3CCCC3)cc2c1
- IC50 [2]: 270 nM
- IC50 [3]: 260 nM

SMILES: Cn1nc(C(F)(F)F)cc1-c1cnc2[nH]c(C3CCCCC3)cc2c1
- IC50 [2]: 183 nM
- IC50 [3]: 310 nM

SMILES: CNCc1ccc(-c2cnc3[nH]c(-c4c(F)cccc4Cl)cc3c2)c(C)c1
- IC50 [3]: 10000 nM

SMILES: Cn1nc(C(F)(F)F)cc1-c1cnc2[nH]c(-c3c(F)cccc3F)cc2c1
- IC50 [2]: 73 nM
- IC50 [3]: 140 nM

SMILES: C[C@@H]1C[C@H]2[C@@H]3CCC4=CC(=O)C=C[C@]4(C)[C@@]3(F)[C@@H](O)C[C@]2(C)[C@@]1(O)C(=O)CO [DEXAMETHASONE]
- inhibition in vivo at 1 mg/kg [25]: 100%
